Assay results published in ChEMBL document CHEMBL3414536 (Eur J Med Chem, 2015).
One block for each compound: values may come before it.

Columns and labels:
Hs 683 = test: Cytostatic activity against human Hs683 cells after 72 hrs by videomicroscopy; format: functional, cell-based; conditions: Hs 683, 72 h
[1] = Aqueous solubility of the compound; format: physicochemical; conditions: buffer
Method in brief: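 Solubility measured at pH 7.4, room temperature, by a previously described protocol; reported in µg/ml.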

SK-MEL-28 [2] = test: Cytotoxicity against human SK-MEL-28 cells by MTT assay; format: functional, cell-based
Method in brief: (§1)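 Human cancer cell lines were cultured for three days with or without compound at 10 nM to 100 µM and read by MTT colorimetric assay. IC50 is the concentration reducing global growth by 50% relative to untreated controls.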

A549 = test: Cytotoxicity against human A549 cells by MTT assay; format: functional, cell-based; method in brief: as §1
[3] = Cytotoxicity against human Hs683 cells by MTT assay; format: functional, cell-based; conditions: Hs 683; method in brief: as §1
[4] = Cytotoxicity against human U373 cells by MTT assay; format: functional, cell-based, U-373MG ATCC; conditions: U373 MG; method in brief: as §1
T98G = test: Cytotoxicity against human T98G cells by MTT assay; format: functional, cell-based; method in brief: as §1
[5] = Cytostatic activity against human U373 cells after 72 hrs by videomicroscopy; format: functional, cell-based, U-373MG ATCC; conditions: U373 MG
SK-MEL-28 [6] = test: Cytostatic activity against human SK-MEL-28 cells after 72 hrs by videomicroscopy; format: functional, cell-based; conditions: SK-MEL-28, 72 h

SMILES: Cc1c2c(cc[n+]1Cc1ccccc1)c1ccc(OCC3CCCCC3)cc1n2CC1CCCCC1.[Br-]
- solubility ([1]; read-out: solubility): < 1.7 µg/mL
- IC50 (Hs 683): 400 nM

SMILES: Cc1c2c(cc[n+]1Cc1ccccc1F)c1ccc(OCC3CCCCC3)cc1n2CC1CCCCC1
- IC50 (Hs 683): 300 nM

SMILES: Cc1c2c(cc[n+]1CCC(C)C)c1ccc(OCCC(C)C)cc1n2CCC(C)C
- IC50 (Hs 683): 300 nM

SMILES: Cc1c2c(cc[n+]1Cc1ccccc1)c1ccc(OCCC(C)C)cc1n2CCC(C)C
- IC50 (Hs 683): 3100 nM

SMILES: Cc1c2c(cc[n+]1CCC(C)C)c1ccc(OCCC(C)C)cc1n2CCc1nnn[nH]1
- IC50 (SK-MEL-28 [2]): > 100000 nM
- IC50 (A549): > 100000 nM
- IC50 [3]: > 100000 nM

SMILES: Cc1c2c(cc[n+]1CCC(C)C)c1ccc(OCCO)cc1n2CCO.[Br-]
- solubility ([1]; read-out: solubility): > 219 µg/mL
- IC50 (SK-MEL-28 [2]): > 100000 nM
- IC50 [4]: > 100000 nM
- IC50 (A549): > 100000 nM
- IC50 [3]: > 100000 nM

SMILES: Cc1c2c(cc[n+]1CCO)c1ccc(OCCO)cc1n2CCO.[Br-]
- solubility ([1]; read-out: solubility): > 206 µg/mL
- IC50 (SK-MEL-28 [2]): 51000 nM
- IC50 [4]: > 100000 nM
- IC50 (A549): 51000 nM
- IC50 [3]: > 100000 nM

SMILES: CCCOc1ccc2c3cc[n+](CC)c(C)c3n(CCC)c2c1.[Br-]
- solubility ([1]; read-out: solubility): 174 µg/mL
- IC50 (SK-MEL-28 [2]): 8000 nM
- IC50 (T98G): 22000 nM
- IC50 [4]: 35000 nM
- IC50 (A549): 700 nM
- IC50 [3]: 2000 nM

SMILES: CCCOc1ccc2c3cc[n+](CCC(C)C)c(C)c3n(CCC)c2c1.[Br-]
- solubility ([1]; read-out: solubility): 196 µg/mL
- IC50 (SK-MEL-28 [2]): 3000 nM
- IC50 (T98G): 4000 nM
- IC50 [4]: 22000 nM
- IC50 (A549): 2000 nM
- IC50 [3]: 1000 nM

SMILES: CCCn1c2cc(OCCC(C)C)ccc2c2cc[n+](CC)c(C)c21.[Br-]
- solubility ([1]; read-out: solubility): 186 µg/mL
- IC50 [5]: 1000 nM
- IC50 (SK-MEL-28 [2]): 1000 nM
- IC50 (Hs 683): 1000 nM
- IC50 (SK-MEL-28 [6]): 1000 nM
- IC50 (T98G): 900 nM
- IC50 [4]: 600 nM
- IC50 (A549): 200 nM
- IC50 [3]: 90 nM

SMILES: CCCn1c2cc(OCCC(C)C)ccc2c2cc[n+](CCC)c(C)c21.[Br-]
- solubility ([1]; read-out: solubility): 185 µg/mL
- IC50 (SK-MEL-28 [2]): 900 nM
- IC50 (T98G): 1200 nM
- IC50 [4]: 600 nM
- IC50 (A549): 300 nM
- IC50 [3]: 40 nM

More lines, main results first:

- IC50 (Hs 683): 400 nM
SMILES: Cc1c2c(cc[n+]1CCC(C)C)c1ccc(OCc3ccccc3)cc1n2Cc1ccccc1

- solubility [1]: 2.4 µg/mL
SMILES: Cc1c2c(cc[n+]1Cc1ccc(F)cc1)c1ccc(OCc3cccc(F)c3)cc1n2Cc1cccc(F)c1.[Br-]

- IC50 (Hs 683): 500 nM
SMILES: CCCn1c2cc(OCc3ccccc3)ccc2c2cc[n+](Cc3ccccc3F)c(C)c21

- IC50 (Hs 683): 17000 nM
SMILES: Cc1nccc2c3ccc(OCc4cccc(F)c4)cc3n(Cc3cccc(F)c3)c12

- solubility ([1]; read-out: solubility): 72.5 µg/mL
SMILES: Cc1c2c(cc[n+]1Cc1ccccc1)c1ccc(OCc3ccccc3)cc1n2Cc1ccccc1.[Br-]

- IC50 (Hs 683): 400 nM
SMILES: Cc1c2c(cc[n+]1Cc1ccccc1F)c1ccc(OCc3ccccc3)cc1n2Cc1ccccc1

- solubility ([1]; read-out: solubility): 207 µg/mL
SMILES: CCCn1c2cc(OCc3ccccc3)ccc2c2cc[n+](CC)c(C)c21.[Br-]
- IC50 (SK-MEL-28 [2]): 4000 nM
- IC50 (T98G): 11000 nM
- IC50 [4]: 22000 nM
- IC50 (A549): 2000 nM
- IC50 [3]: 3000 nM

- solubility ([1]; read-out: solubility): 164 µg/mL
- IC50 [5]: 1000 nM
- IC50 (Hs 683): 1000 nM
- IC50 (SK-MEL-28 [6]): 1000 nM
SMILES: CCCn1c2cc(OCc3ccccc3)ccc2c2cc[n+](CCC(C)C)c(C)c21.[Br-]
- IC50 (SK-MEL-28 [2]): 1000 nM
- IC50 (T98G): 1500 nM
- IC50 [4]: 2000 nM
- IC50 (A549): 300 nM
- IC50 [3]: 300 nM

- solubility ([1]; read-out: solubility): 207 µg/mL
SMILES: CCCn1c2cc(OCc3ccccc3)ccc2c2cc[n+](CC(C)C)c(C)c21.[Br-]
- IC50 (SK-MEL-28 [2]): 600 nM
- IC50 (T98G): 3800 nM
- IC50 [4]: 1000 nM
- IC50 (A549): 800 nM
- IC50 [3]: 400 nM

- IC50 (Hs 683): 26000 nM
SMILES: Cc1c2c(cc[n+]1CC(=O)c1ccccc1)c1ccc(OCc3ccccc3)cc1n2Cc1ccccc1
